Measurements published in ChEMBL document CHEMBL1123840, “Synthesis and evaluation of melphalan-containing N,N-dialkylenkephalin analogues as irreversible antagonists of the delta opioid receptor” (J Med Chem, 1987).
Values joined by “and” are separate entries in the source; they are usually repeats but may differ in a detail not shown here. Identical values can stand only once. Square brackets hold non-standard residues; d marks the D form. Peptide text beside a SMILES is read from it. * marks the point of attachment. ξ: configuration not given here. Phe(4-N(CH2CH2Cl)2) = N[C@@H](Cc1ccc(N(CCCl)CCCl)cc1)C(=O)O; Tyr(Nα,Nα-allyl2) = C=CCN(CC=C)[C@@H](Cc1ccc(O)cc1)C(=O)*; ξPhe(4-N(CH2CH2Cl)2) = NC(Cc1ccc(N(CCCl)CCCl)cc1)C(=O)O; X1 = O=C(C(Cc1ccc(O)cc1)N(Cc1ccccc1)Cc1ccccc1)*; ξL = CC(C)CC(N)C(=O)O; Aib = CC(C)(N)C(=O)O

Legend:
[1] = organism: Mus musculus; assay: (§1) Reversible opioid agonist activity in the electrically stimulated mouse vas deferens(MVD) at 1 uM concentration; format: functional
[2] = target: Mu-type opioid receptor (Cavia porcellus) (UniProt P97266); details: 1 uM
Mu-type opioid receptor (Cavia porcellus), sequence (P97266 whole entry): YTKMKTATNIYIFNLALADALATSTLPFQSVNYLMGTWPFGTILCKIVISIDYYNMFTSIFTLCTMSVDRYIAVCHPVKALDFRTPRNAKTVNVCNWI

[3] = target: Delta-type opioid receptor (Mus musculus) (UniProt P32300); assay: Ratio of IC50 of DADLE (agonist) after 10 min of incubation along with compound (antagonist) and IC50 of agonist in the absence of compound for delta opioid receptor at 1 uM in MVD assay; format: functional
Delta-type opioid receptor (Mus musculus), sequence (P32300 whole entry): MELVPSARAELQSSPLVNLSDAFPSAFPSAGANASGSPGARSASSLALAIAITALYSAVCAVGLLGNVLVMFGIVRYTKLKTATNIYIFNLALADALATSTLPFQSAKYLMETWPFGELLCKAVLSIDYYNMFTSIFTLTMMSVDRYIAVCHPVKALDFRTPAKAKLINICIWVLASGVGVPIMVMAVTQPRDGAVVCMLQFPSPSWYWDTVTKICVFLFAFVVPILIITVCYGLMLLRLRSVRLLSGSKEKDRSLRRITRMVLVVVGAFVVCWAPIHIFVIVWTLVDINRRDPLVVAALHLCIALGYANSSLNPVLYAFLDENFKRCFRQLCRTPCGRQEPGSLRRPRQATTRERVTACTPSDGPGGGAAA
Summary of the method: (§2)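 Reversible antagonism was measured in electrically stimulated isolated tissue (MVD or GPI) with the antagonist present. Agonists were morphine (μ), ethylketazocine (κ) and DADLE (δ). The value is the agonist IC50 with antagonist divided by the IC50 without it, i.e. the fold rightward shift of the agonist dose-response curve. Mean ± SEM, n = 3 unless otherwise noted.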

[4] = organism: Cavia porcellus; assay: Reversible opioid agonist activity in the electrically stimulated guinea pig ileum(GPI) at 1 uM concentration (Experiment 2)
[5] = organism: Cavia porcellus; assay: Reversible opioid agonist activity in the electrically stimulated guinea pig ileum(GPI) at 1 uM concentration (Experiment 1)
[6] = target: Mu-type opioid receptor (Homo sapiens) (UniProt P35372); assay: Ratio of IC50 of […] (agonist) after 10 min of incubation along with compound (antagonist) and IC50 of agonist in absence of compound for mu opioid receptor at 1 uM in MVD assay; format: functional; details: Mus musculus; summary of the method: as §2
Mu-type opioid receptor (Homo sapiens), sequence (P35372 whole entry): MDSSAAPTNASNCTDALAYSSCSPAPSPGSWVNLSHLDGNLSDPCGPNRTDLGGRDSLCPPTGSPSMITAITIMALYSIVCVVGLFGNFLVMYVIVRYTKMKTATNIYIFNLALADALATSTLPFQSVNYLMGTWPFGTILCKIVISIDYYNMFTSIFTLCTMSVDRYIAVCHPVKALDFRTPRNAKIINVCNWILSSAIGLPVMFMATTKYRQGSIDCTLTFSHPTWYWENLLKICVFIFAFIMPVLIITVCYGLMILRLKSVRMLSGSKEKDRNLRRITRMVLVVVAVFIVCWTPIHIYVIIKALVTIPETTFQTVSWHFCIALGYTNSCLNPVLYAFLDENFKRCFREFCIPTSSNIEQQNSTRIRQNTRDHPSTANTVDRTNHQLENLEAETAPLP

[7] = target: Mu-type opioid receptor (Cavia porcellus) (UniProt P97266); assay: Ratio of IC50 of […] (agonist) after 10 min of incubation along with compound (antagonist) and IC50 of agonist in absence of compound for mu opioid receptor at 1 uM in GPI assay (Exp 2); format: functional; summary of the method: as §2
[8] = organism: Cavia porcellus; assay: (§3) Reversible opioid agonist activity in the electrically stimulated guinea pig ileum(GPI) at 1 uM concentration (Exp 2)
[9] = organism: Cavia porcellus; assay: Reversible opioid agonist activity in the electrically stimulated guinea pig ileum(GPI) at 1 uM concentration (Exp 1); format: functional; details: Cavia porcellus, Ileum
[10] = target: Kappa-type opioid receptor (Cavia porcellus) (UniProt P41144); assay: Ratio of IC50 of ethylketazocine (agonist) after 10 min of incubation along with compound (antagonist) and IC50 of agonist in absence of compound for kappa opioid receptor at 1 uM in GPI assay (Exp 1); format: functional; summary of the method: as §2
Kappa-type opioid receptor (Cavia porcellus), sequence (P41144 whole entry): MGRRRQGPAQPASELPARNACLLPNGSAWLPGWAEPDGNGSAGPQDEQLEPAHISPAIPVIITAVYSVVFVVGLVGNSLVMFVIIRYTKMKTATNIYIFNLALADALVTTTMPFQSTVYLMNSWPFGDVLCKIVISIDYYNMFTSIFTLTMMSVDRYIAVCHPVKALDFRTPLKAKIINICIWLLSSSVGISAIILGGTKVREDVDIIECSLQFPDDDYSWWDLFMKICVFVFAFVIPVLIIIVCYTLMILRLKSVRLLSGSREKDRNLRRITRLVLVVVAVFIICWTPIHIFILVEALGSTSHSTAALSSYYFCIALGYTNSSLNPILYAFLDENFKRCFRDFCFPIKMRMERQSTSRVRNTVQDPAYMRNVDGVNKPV

[11] = target: Kappa-type opioid receptor (Cavia porcellus) (UniProt P41144); details: 1 uM
[12] = target: Mu-type opioid receptor (Cavia porcellus) (UniProt P97266); assay: Ratio of IC50 of […] (agonist) after 10 min of incubation along with compound (antagonist) and IC50 of agonist in absence of compound for Opioid receptor mu 1 at 1 uM in GPI assay (exp 2); format: functional; summary of the method: as §2
[13] = target: Mu-type opioid receptor (Mus musculus) (UniProt P42866); assay: Ratio of IC50 of […] (agonist) after 10 min of incubation along with compound (antagonist) and IC50 of agonist in absence of compound for Opioid receptor mu 1 at 1 uM in MVD assay; format: functional; summary of the method: as §2
Mu-type opioid receptor (Mus musculus), sequence (P42866 whole entry): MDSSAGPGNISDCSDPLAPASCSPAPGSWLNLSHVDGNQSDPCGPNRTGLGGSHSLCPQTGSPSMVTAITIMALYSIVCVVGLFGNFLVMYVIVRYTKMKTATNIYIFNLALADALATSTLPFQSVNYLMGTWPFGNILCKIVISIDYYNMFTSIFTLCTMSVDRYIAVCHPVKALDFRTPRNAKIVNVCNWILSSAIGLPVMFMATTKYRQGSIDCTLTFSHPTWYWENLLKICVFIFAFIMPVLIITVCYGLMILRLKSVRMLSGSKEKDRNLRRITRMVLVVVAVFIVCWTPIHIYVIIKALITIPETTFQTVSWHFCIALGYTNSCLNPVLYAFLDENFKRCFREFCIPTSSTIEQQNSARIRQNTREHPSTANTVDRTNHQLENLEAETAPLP

[14] = target: T1, Opioid receptors; mu/kappa/delta (Homo sapiens) (UniProt P41145+P41143+P35372); assay: Reversible opioid agonist activity in the electrically stimulated guinea pig ileum(GPI) at 1 uM concentration (exp 1); format: functional, tissue-based; details: Cavia porcellus, target entry is the homologue from another species
T1 sequence (P35372 whole entry, looked up): as the sequence (P35372 whole entry) above
T1 sequence (P41143 whole entry, looked up): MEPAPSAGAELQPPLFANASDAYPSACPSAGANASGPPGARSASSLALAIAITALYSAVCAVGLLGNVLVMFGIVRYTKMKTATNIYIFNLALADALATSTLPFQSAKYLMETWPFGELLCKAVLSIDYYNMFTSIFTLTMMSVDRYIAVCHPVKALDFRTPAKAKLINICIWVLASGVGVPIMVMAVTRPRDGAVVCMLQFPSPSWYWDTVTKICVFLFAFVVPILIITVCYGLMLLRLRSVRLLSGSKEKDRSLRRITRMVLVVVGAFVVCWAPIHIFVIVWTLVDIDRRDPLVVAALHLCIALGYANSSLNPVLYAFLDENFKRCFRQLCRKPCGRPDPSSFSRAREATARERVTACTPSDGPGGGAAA
T1 sequence (P41145 whole entry, looked up): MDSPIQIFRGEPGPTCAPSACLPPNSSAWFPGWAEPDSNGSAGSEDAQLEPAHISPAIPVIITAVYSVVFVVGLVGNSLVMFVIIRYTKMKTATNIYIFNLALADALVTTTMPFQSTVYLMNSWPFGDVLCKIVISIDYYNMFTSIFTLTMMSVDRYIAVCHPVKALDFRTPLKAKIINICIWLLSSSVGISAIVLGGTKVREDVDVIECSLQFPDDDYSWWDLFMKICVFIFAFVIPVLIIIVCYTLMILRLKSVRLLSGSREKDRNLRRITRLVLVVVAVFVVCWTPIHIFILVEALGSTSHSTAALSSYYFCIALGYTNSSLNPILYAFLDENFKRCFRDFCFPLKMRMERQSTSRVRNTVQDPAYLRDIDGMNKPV

[15] = target: Delta-type opioid receptor (Mus musculus) (UniProt P32300); assay: Ratio of IC50 of DADLE (agonist) after 10 min of incubation along with compound (antagonist) and IC50 of agonist in the absence of compound for Opioid receptor delta 1 at 10 uM in MVD assay; format: functional; summary of the method: as §2
[16] = target: T2, Opioid receptor (Mus musculus) (UniProt P42866+P32300+P33534); assay: Reversible opioid agonist activity in the electrically stimulated mouse vas deferens(MVD) at 10 uM of concentration; format: functional
T2 sequence (P32300 whole entry, looked up): as the sequence (P32300 whole entry) above
T2 sequence (P33534 whole entry, looked up): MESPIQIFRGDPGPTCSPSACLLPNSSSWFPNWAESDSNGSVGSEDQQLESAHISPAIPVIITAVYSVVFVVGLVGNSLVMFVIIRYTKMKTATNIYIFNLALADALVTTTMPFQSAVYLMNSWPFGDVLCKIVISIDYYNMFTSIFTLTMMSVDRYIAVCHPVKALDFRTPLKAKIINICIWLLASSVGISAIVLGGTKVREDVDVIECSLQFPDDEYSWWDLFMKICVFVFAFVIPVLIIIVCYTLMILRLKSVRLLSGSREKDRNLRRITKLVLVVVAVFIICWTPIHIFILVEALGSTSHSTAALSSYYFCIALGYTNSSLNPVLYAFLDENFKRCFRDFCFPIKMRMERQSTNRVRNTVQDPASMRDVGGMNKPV
T2 sequence (P42866 whole entry, looked up): as the sequence (P42866 whole entry) above

[17] = organism: Mus musculus; assay: Ratio of IC50 of morphine (agonist) expossed to the compound for 10 min and then washed 30 times to Ratio of IC50 of morphine (agonist) prior to exposure to compound; format: functional
Summary of the method: (§4)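 Irreversible antagonism was measured in isolated tissue. The tissue was exposed to the compound for 10 min (30 min in some cases), then washed 30 times with fresh buffer to remove non-covalently bound ligand. Agonist IC50 was then redetermined. The ratio is this post-wash IC50 over the agonist IC50 in the same tissue before exposure. Mean ± SEM, n = 3 unless otherwise noted.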

[18] = target: Kappa-type opioid receptor (Cavia porcellus) (UniProt P41144); assay: Ratio of IC50 of ethylketazocine (agonist) after 10 min of incubation along with compound (antagonist) and IC50 of agonist in absence of compound for Opioid receptor kappa 1 at 1 uM in GPI assay (Exp 2); format: functional; summary of the method: as §2
[19] = target: Delta-type opioid receptor (Mus musculus) (UniProt P32300); assay: Ratio of IC50 of DADLE (agonist) after 10 min of incubation along with compound (antagonist) and IC50 of agonist in the absence of compound for Opioid receptor delta 1 at 1 uM in MVD assay; format: functional; summary of the method: as §2
[20] = target: Kappa-type opioid receptor (Cavia porcellus) (UniProt P41144); assay: Ratio of IC50 of ethylketazocine (agonist) after 10 min of incubation along with compound (antagonist) and IC50 of agonist in absence of compound for Opioid receptor kappa 1 at 1 uM in GPI assay (Exp 1); format: functional; summary of the method: as §2
[21] = target: T2, Opioid receptor (Mus musculus); assay: as §1; format: functional
[22] = target: T1, Opioid receptors; mu/kappa/delta (Homo sapiens); assay: Reversible opioid agonist activity in the electrically stimulated guinea pig ileum(GPI) at 1 uM concentration (exp 2); format: functional, tissue-based; details: Cavia porcellus, target entry is the homologue from another species
[23] = organism: Mus musculus; assay: Ratio of IC50 of DADLE (agonist) exposed to the compound for 10 min and then washed 30 times to Ratio of IC50 of morphine (agonist) prior to exposure to compound; format: functional; summary of the method: as §4
[24] = target: Mu-type opioid receptor (Cavia porcellus) (UniProt P97266); assay: Ratio of IC50 of […] (agonist) after 10 min of incubation along with compound (antagonist) and IC50 of agonist in absence of compound for Opioid receptor mu 1 at 1 uM in GPI assay (exp 1); format: functional; summary of the method: as §2
[25] = organism: Mus musculus; assay: Ratio of IC50 of DADLE (agonist) expossed to the compound for 10 min and then washed 30 times to Ratio of IC50 of morphine (agonist) prior to exposure to compound; format: functional; summary of the method: as §4
[26] = target: T1, Opioid receptors; mu/kappa/delta (Homo sapiens); details: Cavia porcellus; Ileum; 1 uM
[27] = target: Mu-type opioid receptor (Cavia porcellus) (UniProt P97266); details: 1 uM; remark: listed apart in the source
[28] = target: Mu-type opioid receptor (Mus musculus) (UniProt P42866); details: 10 uM
[29] = target: T1, Opioid receptors; mu/kappa/delta (Homo sapiens); assay: as §3; format: functional, tissue-based; details: Cavia porcellus, target entry is the homologue from another species
[30] = target: Mu-type opioid receptor (Cavia porcellus) (UniProt P97266); details: 1 uM; remark: listed apart in the source

Compound	inhibition at 1 µM [1] [%]	IC50 ratio [2]	IC50 ratio [3]	IC50 ratio [6]	IC50 ratio [7]	IC50 ratio [13]	IC50 ratio [15]	inhibition [16] [%]	IC50 ratio [17]	IC50 ratio [18]	IC50 ratio [19]	IC50 ratio [20]	inhibition [21] [%]	other results
C=CCN(CC=C)[C@@H](Cc1ccc(O)cc1)C(=O)NCC(=O)NCC(=O)N[C@@H](Cc1ccc(N(CCCl)CCCl)cc1)C(=O)N[C@@H](CC(C)C)C(=O)O ({Tyr(Nα,Nα-allyl2)}-GG[Phe(4-N(CH2CH2Cl)2)]L-OH)	4.2	0.6	1.2	1.1	1.1 and 1									inhibition at 1 µM [4]: 10%; inhibition at 1 µM [5]: 23%
C=CCN(CC=C)[C@@H](Cc1ccc(O)cc1)C(=O)NCC(=O)NCC(=O)N[C@@H](Cc1ccccc1)C(=O)N[C@@H](CC(C)C)C(=O)O ({Tyr(Nα,Nα-allyl2)}-GGFL-OH)	10	0.8	2.7	0.8	1.1									inhibition at 1 µM [8]: 0%; inhibition at 1 µM [9]: -6.7%; IC50 ratio [10]: 0.6; IC50 ratio [11]: 1.1
C=CCN(CC=C)[C@@H](Cc1ccc(O)cc1)C(=O)NC(C)(C)C(=O)NC(C)(C)C(=O)N[C@@H](Cc1ccc(N(CCCl)CCCl)cc1)C(=O)N[C@@H](CC(C)C)C(=O)O ({Tyr(Nα,Nα-allyl2)}-[Aib][Aib][Phe(4-N(CH2CH2Cl)2)]L-OH)						2.2	19.4	16.8	3	0.6	5	0.3	20.6	IC50 ratio [12]: 1; inhibition [14]: 8.1%; inhibition [22]: 14.7%; IC50 ratio [23]: 2.9; IC50 ratio [24]: 0.6
CC(C)CC(NC(=O)C(Cc1ccc(N(CCCl)CCCl)cc1)NC(=O)CNC(=O)CNC(=O)C(Cc1ccc(O)cc1)N(Cc1ccccc1)Cc1ccccc1)C(=O)O (stereo not drawn) (X1-GG[ξPhe(4-N(CH2CH2Cl)2)][ξL]-OH)						1	7.7	18.3	1.2	0.4	3	0.4	16.2	IC50 ratio [25]: 2.4; inhibition [26]: 4.8%; IC50 ratio [27]: 0.7; IC50 ratio [28]: 1.7; inhibition [29]: 10%; IC50 ratio [30]: 0.5
